Data from the EternaBench riboswitch data.

System: MS2 coat protein
Assay: apparent Kd, MS2 coat protein; higher = weaker binding; RNA-MaP array; FMN 200 µM where present
How it was run: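 Designs were transcribed by stalled E. coli RNA polymerase on Illumina sequencing-chip clusters. They were titrated with SNAP-549-labelled MS2 coat protein from 0.7 or 1.5 nM, doubling to 3 µM, in 100 mM Tris-HCl pH 7.5, 80 mM KCl, 4 mM MgCl2, BSA, DTT, yeast tRNA and Tween-20, without and then with constant ligand. The apparent Kd is the median of filtered per-cluster fits after normalisation of green signal to red-channel RNA signal and control-cluster median Fmax.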

[1] = designed as: OFF switch for flavin mononucleotide, no ligand
[2] = ligand present: flavin mononucleotide, designed as: OFF switch for flavin mononucleotide
[3] = designed as: ON switch for flavin mononucleotide, no ligand
[4] = ligand present: flavin mononucleotide, designed as: ON switch for flavin mononucleotide

Row | Sequence | apparent Kd [1] | apparent Kd [2] | apparent Kd [3] | apparent Kd [4]
1 | CCAUGGCAUGUAGGAUAUGUCUGACAAAGUCAGACAGAAGGACAUGAGGAUCACCCAUGUAGGAAAUAACCACAUAAGCCAUGG | 6.32 nM | 5.86 nM | – | –
2 | UCAUGUUAGCAGGAUAUGCUAUUUAUCUUUUAUGCAGAAGGGCUUACAUGAGGAUCACCCAUGUAUUAAGUCUU | 18.9 nM | 52.5 nM | – | –
3 | UUAUAUAUAUAAGGAUAUGUAUAUCCAACAUGAGGAUCACCCAUGUUGAGGAUCACCCAUGUAAAGCAGAAGGUAUAUAUAAAU | – | – | 42.8 nM | 26.4 nM
4 | GUGGUCAGACAUGAGGAUCACCCAUGUGGAAUAAAUAAGGAAAAGGAUAUUCAAUAUAGGAUAUAGAAGAAGGUUUGGUUGGUG | – | – | 74.4 nM | 83.4 nM
5 | CACUGCAAUGUAGGAUAUCGACUGGAUAACAGUCGAGAAGGACAUGAGGAUCACCCAUGUAAUCCUAAUAAUAAAUAAGCAGUG | 12.1 nM | 17.8 nM | – | –
6 | CCUAAGGAGGCAGGAUAUAGUGUGGUGGCCGGGCUCCCACGGCGAGCGGCACUAGAAGGGUCGCUACAUGAGGAUCACCCAUGU | – | – | 25 nM | 17.3 nM
7 | AGGAGGUCAGGAUAUGCAUGGCGGGACUUGCGUCGUGGCGUGCAGAAGGGACAUGAGGAUCACCCAUGUGGAGC | 66.4 nM | 106 nM | – | –
8 | CUUUUGUGAGGAUAUCAGUAGUUAAUAAAUAAAAUUACUACUGAGAAGGCACAUGAGGAUCACCCAUGUUCCUC | 37.1 nM | 211 nM | – | –
9 | ACCAGCUCGUCAGGAUAUACGUCACUGCGUCAGCAGUGUGGUAAGAUCACAUGAGGAUCACCCAUGUAGAAGGGACGAGCUGAU | 13.3 nM | 245 nM | – | –
10 | AUUAUUUUGUAGAAGGACGACUAUUAAUAUAUCGUAGGAUAUACUAUUUACAUGAGGAUCACCCAUGUUUAAAUGGAACAAUGU | 4.99 nM | 6.23 nM | – | –
11 | AAUUUGGUCGUAGGAUAUCGGAAGCGGUGCGAACGAGAAGGGCGACAUGAGGAUCACCCAUGUAGCCACGAAGGCGAUCCUUGG | 9.75 nM | 16.3 nM | – | –
12 | AGCUGUGGCCGAGGAUAUCUGAACUUUCAAACCGAAAUAUAAUCGGACAUGAGGAUCACCCAUGUAGAGAAGGCGGUCUCAGCA | 16 nM | 13.6 nM | – | –
13 | AUGUUACAUGAGGAUCACCCAUGUGAGGAUAUGUGUAUCCCUAAAAAAGUGUGGGACCAUAGAAGGCAUUUGGA | 59.1 nM | 64.1 nM | – | –
14 | CCAGUGCGGGUGGUAUGGCUAACAUGAGGAUCACCCAUGUUGCAGGAUAUCGGCCAGAUUGGGCGCGAGAAGGGCAACGCUGAA | 86.6 nM | 32.6 nM | – | –
15 | GAGAUACAUGAGGAUCACCCAUGUGAGGAUAUCGGUUGGAGGAGGUGGAGGUUGAGUACGAGAAGGCACGGAUC | 25 nM | 28.3 nM | – | –
16 | GUCCGAAGGGAGAAGGGCUAGGAGGUCCAGCUUAUGUGUGUUGCAACAUGAGGAUCACCCAUGUAGCAGGAUAUCCCUCGUACA | 44.5 nM | 333 nM | – | –
17 | AUGUAGAACGUAGGAUAUCAAUGAGGAUCACCCUGAGAAGGACGUGAGGACAUGAGGAUCACCCAUGUGGAUCACCCAUGUCAU | 160 nM | 134 nM | – | –
18 | UUUUUAAAUAUAGGAUAUGGAAACAUGAGGAUCACCCAUGUAUGAUAAGAUAAAUUAUGAUAUAGCCAGAAGGAUACAAUUUUU | – | – | 31.9 nM | 38.6 nM
19 | AAUAACAGAGGAUAUACUAUUUUAUGUGUUUGUUGUUUUGAACAUGAGGAUCACCCAUGUAGAAGGCUGAUUGA | 42.6 nM | 45.3 nM | – | –
20 | CUGAUGUCAGGAUAUCGGUGGCUCACUUGUGUGUGCCAGACCGAGAAGGGACAUGAGGAUCACCCAUGUUUUUA | 86.1 nM | 370 nM | – | –
21 | UUUACAUGAGGAUCACCCAUGUUAAAAUAAUUAAUUAUAAGUGAGGAUAUAUAAUUUAUAAAAUUGUAGAAGGCACUGGGUAUU | – | – | 17.4 nM | 21.1 nM
22 | GCCGUAAAUGUGAGGAUAUACCUAUGGAUACAUAGGUAGAAGGCACAUGAGGAUCACCCAUGUUCUCAAUCGGC | 179 nM | 930 nM | – | –
23 | UUUUAACAUGAGGAUCACCCAUGUGAGGAUAUCGAAAUUUAUAUUAAUAUUAUUUUUACGAGAAGGCACAUUUU | 90.3 nM | 95.4 nM | – | –
24 | GCUAUGUCAGGAUAUUGAUCGUGAUCGGAAAUGAUCGUGAUCGAGAAGGGACAUGAGGAUCACCCAUGUGUAGU | 166 nM | 492 nM | – | –

Row | Sequence | apparent Kd [1] | apparent Kd [2] | apparent Kd [3] | apparent Kd [4]
25 | ACGGCUGUCAGAGGAUAUGGUUACAUGAGGAUCACCCAUGUCAAGGGUCUAAUUAAGUAUAACUACUAGAAGGCUGAUGGCCGA | 282 nM | 129 nM | – | –
26 | GCGGCUAAUGCAGGAUAUCGGCGCGUGUAGCGCCGAGAAGGGCACAUGAGGAUCACCCAUGUGAUCAAUCAAUGUUAAUGCCGC | 8.68 nM | 45.6 nM | – | –
27 | CCCUCACAUGAGGAUCACCCAUGUCAGGAUAUCUCACAUCGGCCUUAGGCCGAUGUCUAGAGAAGGGACGUAUC | 22.1 nM | 29.5 nM | – | –
28 | CUGUUACAUGAGGAUCACCCAUGUGAGGAUAUGGUUCGGUACUGUCCUGUCGCGUACUCCAGAAGGCACGUGUC | 29.4 nM | 29.9 nM | – | –
29 | CCAGAGACAUAAGGAUAUCGAGUGGAUAACACUCGAGAAGGUAUGUGAAAACAUGAGGAUCACCCAUGUGAUCAAUACUCUGGA | – | – | 20.1 nM | 20.4 nM
30 | CAUUAAUUCAUUAUAGUAAUUAUACAGGAUAUGUAACAUGAGGAUCACCCAUGUAUUCUUGGUAAACAGAAGGGUAUUACAAGU | 13.7 nM | 12.8 nM | – | –
31 | GUAGCAUACCGAGGAUAUUCAGGGAAUAAAUAAACAUGAGGAUCACCCAUGUGGCGAAAGCCUAGGGAGAAGGCGGAAUGCUAC | – | – | 83.6 nM | 21.5 nM
32 | AACCUAUUACAGAAGGCCAGCUACAUGAGGAUCACCCAUGUCGAGUCAUGGAGGAUAUGUAGUAAUUUACUCGCAGAUAAGUGC | – | – | 22.6 nM | 4.45 nM
33 | GUAGCUAUCGGAGGAUAUUCAUACCGGAAACGGACAUGAGGAUCACCCAUGUGGCGAAAGCCUUGGGAGAAGGCCGAUCGCUAC | – | – | 239 nM | 8.45 nM
34 | CUGUGACGGUGCGCAAGUGGACGGAGAAGGGACACAUGAGGAUCACCCAUGUGAGCCUGCUAUUGUCAGGAUAUCCGUUCGUAC | 8.69 nM | 13.8 nM | – | –
35 | AAGAGUGCAGGAUAUACUUGUUAGGACGGUUGGAUGAUUUGACAUGAGGAUCACCCAUGUAGAAGGGCAGAGAG | 155 nM | 129 nM | – | –
36 | AAAAUCUAUAGAGGAUAUCCAUACGCUGCAUACGGAGAAGGCUAACAAUCAUGAGGACAUGAGGAUCACCCAUGUUGUGACCAU | – | – | 17.6 nM | 9.82 nM
37 | GUGGUCUGACAUGAGGAUCACCCAUGUGGAAUAAAUACGGGUUAGGAUAUCUUGAGGAUCACCCAAGAGAAGGGAUGGAUGGUC | – | – | 100 nM | 106 nM
38 | UCGGCGCGAGGAUAUACGUUUGCUUUUUUUCGUUUUUGUGUACAUGAGGAUCACCCAUGUAGAAGGCGCGCCGC | 15.2 nM | 22.4 nM | – | –
39 | UUUUACGUUUCGUAGCAGUGUCAUCGAGAAGGCCCUGACAUGAGGAUCACCCAUGUUGUUACAUGGGAGGAUAUCGAUGAUGGG | – | – | 41.3 nM | 6.93 nM
40 | AACCUAUUACAGAAGGCCAGCUACAUGAGGAUCACCCAUGUCGAGUCAUGGAGGAUAUGUAGUAAUUUACUCACAGAUGAGUGC | – | – | 25.8 nM | 5.31 nM
41 | UACAUGAGGAUCACCCAUGUUUUGUCGUGUAUGGUAUUUAUCUAGGAUAUCAAUUUGUUAAUUUAUGAGAAGGAGAAUAUUAAU | 35.3 nM | 38.3 nM | – | –
42 | GCUGACGAUGUAGGAUAUCAGUAUAAUAAAUACUGAGAAGGACAUGAGGAUCACCCAUGUAAAAUCCCGUCAGCGAGGAAACUC | 17.1 nM | 23.8 nM | – | –
43 | GGACAGUAAGGAUAUUGAGUCGGACAACGCCGACAGCUAGUCGAGAAGGUACAUGAGGAUCACCCAUGUCAAGU | 19.8 nM | 18 nM | – | –
44 | GAGCGGUGAGCAGGAUAUCCACAUUGCCUCCUACAUGAGGAUCACCCAUGUGGAGAAGGGUUUAUAAGUUCGUGUAUACUCAAU | 10.5 nM | 10 nM | – | –
45 | ACCAAUGCAGGAUAUACAUGAGGAUCACCCAUGUAUAACCUACAUAGAUGAUCAUCAUGUAGAAGGGCAUUGGA | 12.5 nM | 10.1 nM | – | –
46 | AACAUUCUAUCUCAGGAUAUCAUGUCAAAGACAUGAGGAUCACCCAUGUACCAGGAAACUGGUUAUGAGAAGGGAGAUAGAAUGA | – | – | 1220 nM | 227 nM
47 | UUUUACGUUUCGUAGCAGUGUCAUCGAGAAGGCCCUGACAUGAGGAUCACCCAUGUUGUUACAUGGGAGGAUAUCGAUGAUAAA | – | – | 15.9 nM | 5.75 nM
48 | AUCCCGAUAGUAGGAUAUUUCUGCAGUUGUGGUUAGAUCGCCCUACAUGAGGAUCACCCAUGUAGAGAGAAGGACUGUGGUUAU | 5.7 nM | 8.54 nM | – | –
